Test results taken from ChEMBL document CHEMBL2040779, “Multidentate (18)F-polypegylated styrylpyridines as imaging agents for Aβ plaques in cerebral amyloid angiopathy (CAA)” (J Med Chem, 2011).
pKi: −log10 of the molar value. Active and inactive are the calls of the source. The rule behind the calls is not given here.

Assays:
[1] = molecular target: T1, Amyloid-beta precursor protein (Homo sapiens, UniProt P05067); test: Displacement of [18F]-amyvid from amyloid-beta aggregates in alzheimer's disease patient brain homogenates after 1 hr; type: tissue-based
T1 sequence (P05067 whole entry): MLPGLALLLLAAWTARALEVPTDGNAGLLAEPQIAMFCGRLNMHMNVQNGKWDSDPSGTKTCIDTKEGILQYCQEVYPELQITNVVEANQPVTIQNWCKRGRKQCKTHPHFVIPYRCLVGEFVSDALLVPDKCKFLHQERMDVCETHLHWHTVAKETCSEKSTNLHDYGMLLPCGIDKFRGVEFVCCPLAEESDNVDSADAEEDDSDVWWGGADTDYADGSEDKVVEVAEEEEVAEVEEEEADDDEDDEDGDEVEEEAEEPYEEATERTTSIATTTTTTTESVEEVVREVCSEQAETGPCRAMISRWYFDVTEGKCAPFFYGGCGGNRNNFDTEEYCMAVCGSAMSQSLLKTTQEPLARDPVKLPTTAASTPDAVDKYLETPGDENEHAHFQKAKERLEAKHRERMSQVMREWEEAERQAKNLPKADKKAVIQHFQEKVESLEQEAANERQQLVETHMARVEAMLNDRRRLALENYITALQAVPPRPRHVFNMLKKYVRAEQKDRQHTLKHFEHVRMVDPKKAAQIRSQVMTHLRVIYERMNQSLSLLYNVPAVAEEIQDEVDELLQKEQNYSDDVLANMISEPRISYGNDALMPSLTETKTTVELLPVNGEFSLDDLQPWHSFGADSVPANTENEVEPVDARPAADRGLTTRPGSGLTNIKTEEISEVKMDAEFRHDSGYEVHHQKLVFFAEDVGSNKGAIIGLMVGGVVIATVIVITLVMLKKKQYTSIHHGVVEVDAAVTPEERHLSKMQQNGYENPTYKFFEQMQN
How it was run: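 Competition binding in post-mortem AD brain tissue homogenates against [¹⁸F]5 bound to Aβ aggregates. Results are expressed as inhibition constants (Ki, nM).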

[2] = molecular target: T1, Amyloid-beta precursor protein; test: Binding affinity to amyloid-beta plaque in parenchymal region of alzheimer's disease patient brain after 1 hr; details: tested as the 18F-labelled form
How it was run: (§1)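 Post-mortem occipital sections (20 μm) from frozen brains of confirmed CAA, AD and control subjects. The ¹⁸F-labelled tracer was applied in 40% ethanol for 1 h. Sections were washed twice for 2 min in saturated Li₂CO₃/40% ethanol, once for 2 min in 40% ethanol, then rinsed 30 s in water. Dried sections were exposed to film for 12−18 h and the images digitized.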

[3] = molecular target: T1, Amyloid-beta precursor protein; test: Binding affinity to amyloid-beta plaque in parenchymal region of normal human brain after 1 hr; type: tissue-based; details: tested as the 18F-labelled form; how it was run: as §1
[4] = molecular target: T1, Amyloid-beta precursor protein; test: Binding affinity to amyloid-beta plaque in cerebral blood vessels of alzheimer's disease patient cerebral amyloid angiopathy region of brain after 1 hr; type: tissue-based; details: tested as the 18F-labelled form; how it was run: as §1
[5] = molecular target: T1, Amyloid-beta precursor protein; test: Binding affinity to amyloid-beta plaque in cerebral blood vessels of normal human cerebral amyloid angiopathy region of brain after 1 hr; type: tissue-based; details: tested as the 18F-labelled form; how it was run: as §1
[6] = molecular target: T1, Amyloid-beta precursor protein; test: Binding affinity to amyloid-beta plaque in cerebral blood vessels of alzheimer's disease patient cerebral amyloid angiopathy region of brain after 1 hr by autoradiography; type: tissue-based; details: tested as the 18F-labelled form; how it was run: as §1
[7] = molecular target: T1, Amyloid-beta precursor protein; test: Binding affinity to amyloid-beta plaque in cerebral blood vessels of alzheimer's disease patient cerebral amyloid angiopathy region of brain after 1 hr by thioflavin S staining; type: tissue-based; details: tested as the 18F-labelled form
How it was run: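 Adjacent brain sections were fixed 1 h in 10% neutral buffered formalin. Staining was with 0.025% thioflavin S in 40% ethanol for 3−5 min, then differentiation in 50% ethanol. Sections were viewed by fluorescence microscopy.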

[8] = tested on: Liver; test: Biodistribution in ICR mouse liver at 925 KBq, iv after 2 mins by gamma counting; type: ADME, organism-based; details: in vivo
How it was run: (§2)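 The ¹⁸F tracer was given iv to normal ICR mice (n = 6 per time point). Animals were killed by cardiac excision under isoflurane at 2 or 30 min. Organs were removed, weighed and γ-counted. %dose/g was calculated against counts of a 100-fold diluted aliquot of the injectate (1% of initial dose), counted at the same time.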

[9] = tested on: Kidney; test: Biodistribution in ICR mouse kidney at 925 KBq, iv after 2 mins by gamma counting; type: ADME, organism-based; details: in vivo; how it was run: as §2
[10] = tested on: Blood; test: Biodistribution in ICR mouse blood at 925 KBq, iv after 2 mins by gamma counting; type: ADME, organism-based; details: in vivo; how it was run: as §2
[11] = tested on: Muscle tissue; test: Biodistribution in ICR mouse muscle at 925 KBq, iv after 2 mins by gamma counting; type: ADME, organism-based; details: in vivo; how it was run: as §2
[12] = tested on: Liver; test: Biodistribution in ICR mouse liver at 925 KBq, iv after 30 mins by gamma counting; type: ADME, organism-based; details: in vivo, 0.5 h; how it was run: as §2
[13] = tested on: Brain; test: Biodistribution in ICR mouse brain at 925 KBq, iv after 2 mins by gamma counting; type: ADME, organism-based; details: in vivo; how it was run: as §2
[14] = tested on: Brain; test: Biodistribution in ICR mouse brain at 925 KBq, iv after 30 mins by gamma counting; type: ADME, organism-based; details: in vivo, 0.5 h; how it was run: as §2
[15] = tested on: Muscle tissue; test: Biodistribution in ICR mouse muscle at 925 KBq, iv after 30 mins by gamma counting; type: ADME, organism-based; details: in vivo, 0.5 h; how it was run: as §2
[16] = tested on: Blood; test: Biodistribution in ICR mouse blood at 925 KBq, iv after 30 mins by gamma counting; type: ADME, organism-based; details: in vivo, 0.5 h; how it was run: as §2
[17] = tested on: Bone; test: Biodistribution in ICR mouse bone at 925 KBq, iv after 2 mins by gamma counting; type: ADME, organism-based, Bone element; details: in vivo; how it was run: as §2
[18] = tested on: Bone; test: Biodistribution in ICR mouse bone at 925 KBq, iv after 30 mins by gamma counting; type: ADME, organism-based, Bone element; details: in vivo, 0.5 h; how it was run: as §2
[19] = tested on: Kidney; test: Biodistribution in ICR mouse kidney at 925 KBq, iv after 30 mins by gamma counting; type: ADME, organism-based; details: in vivo, 0.5 h; how it was run: as §2

pKi [1] | Drug uptake [8] [% ID/g] | Drug uptake [9] [% ID/g] | Drug uptake [10] [% ID/g] | Drug uptake [11] [% ID/g] | Drug uptake [12] [% ID/g] | Drug uptake [13] [% ID/g] | Drug uptake [14] [% ID/g] | Drug uptake [15] [% ID/g] | Drug uptake [16] [% ID/g] | Drug uptake [17] [% ID/g] | Drug uptake [18] [% ID/g] | Drug uptake [19] [% ID/g] | Compound | further results
8.11 | – | – | – | – | – | – | – | – | – | – | – | – | CNc1ccc(/C=C/c2ccc(OCCOCCOCCOCCOCCOCC(COCCOCCOCCOCCOCCOc3ccc(/C=C/c4ccc(NC)cc4)cn3)OCCF)nc2)cc1 | –
7.15 | – | – | – | – | – | – | – | – | – | – | – | – | CNc1ccc(/C=C/c2ccc(OCCOCCOCCOCCNC(=O)CN(CC(=O)NCCOCCOCCOCCOc3ccc(/C=C/c4ccc(NC)cc4)cn3)C(=O)COCCOCCOCCF)nc2)cc1 | –
– | – | – | – | – | – | – | – | – | – | – | – | – | CNc1ccc(/C=C/c2ccc(OCCOCCOCCF)nc2)cc1 | Activity [2]: Active; Activity [3]: inactive; Activity [4]: Active; Activity [5]: inactive
8.49 | – | – | – | – | – | – | – | – | – | – | – | – | CNc1ccc(/C=C/c2ccc(OCCOCCOCCOCCOCC(COCCOCCOCCOCCOc3ccc(/C=C/c4ccc(NC)cc4)cn3)OCCF)nc2)cc1 | Activity [2]: Active; Activity [3]: inactive; Activity [4]: Active; Activity [6]: Active; Activity [7]: Active; Activity [5]: inactive
6.33 | – | – | – | – | – | – | – | – | – | – | – | – | CNc1ccc(/C=C/c2ccc(OCCOCCOCCOCCn3cc(COCC(COCCOCCOCCF)(COCc4cn(CCOCCOCCOCCOc5ccc(/C=C/c6ccc(NC)cc6)cn5)nn4)COCc4cn(CCOCCOCCOCCOc5ccc(/C=C/c6ccc(NC)cc6)cn5)nn4)nn3)nc2)cc1 | –
– | 21.5 | 10.9 | 3.14 | 1.06 | 12.9 | 7.77 | 1.59 | 1.78 | 2.8 | 1.43 | 1.22 | 6.31 | CNc1ccc(/C=C/c2ccc(OCCOCCOCC[18F])nc2)cc1 [FLORBETAPIR F 18] | –
< 6.00 | – | – | – | – | – | – | – | – | – | – | – | – | CN(C(=O)OC(C)(C)C)c1ccc(/C=C/c2ccc(OCCOCCOCCOCCOCC(COCCOCCOCCOCCOc3ccc(/C=C/c4ccc(N(C)C(=O)OC(C)(C)C)cc4)cn3)OCCF)nc2)cc1 | –
8.41 | – | – | – | – | – | – | – | – | – | – | – | – | CNc1ccc(/C=C/c2ccc(OCCOCCOCCOCCOCCOCCOCC(COCCOCCOCCOCCOCCOCCOc3ccc(/C=C/c4ccc(NC)cc4)cn3)OCCF)nc2)cc1 | –
– | 21.2 | 8.13 | 4.77 | 0.82 | 21.4 | 0.4 | 0.4 | 1.21 | 1.54 | 1.3 | 2.34 | 9.36 | CNc1ccc(/C=C/c2ccc(OCCOCCOCCOCCOCC(COCCOCCOCCOCCOc3ccc(/C=C/c4ccc(NC)cc4)cn3)OCC[18F])nc2)cc1 | –
– | 33.5 | 14.9 | 2.55 | 1.3 | 20 | 0.4 | 0.34 | 1.62 | 1.32 | 1.64 | 1.8 | 13.4 | CNc1ccc(/C=C/c2ccc(OCCOCCOCCOCCOCCOCC(COCCOCCOCCOCCOCCOc3ccc(/C=C/c4ccc(NC)cc4)cn3)OCC[18F])nc2)cc1 | –
8.65 | – | – | – | – | – | – | – | – | – | – | – | – | CNc1ccc(/C=C/c2ccc(OCCOCCOCC[18F])cc2)cc1 [FLORBETABEN F18] | –
9.13 | – | – | – | – | – | – | – | – | – | – | – | – | CNc1ccc(-c2nc3ccc(O)cc3s2)cc1[18F] [FLUTEMETAMOL F 18] | –
– | 30.2 | 13.7 | 3.12 | 0.65 | 16 | 0.29 | 0.38 | 1.29 | 1.4 | 1.06 | 1.36 | 11.7 | CNc1ccc(/C=C/c2ccc(OCCOCCOCCOCCOCCOCCOCC(COCCOCCOCCOCCOCCOCCOc3ccc(/C=C/c4ccc(NC)cc4)cn3)OCC[18F])nc2)cc1 | –
